Reference: ChEMBL document CHEMBL5096186, “Design, Synthesis, and Biological Evaluation of Novel Pyrimido[4,5-b]indole Derivatives Against Gram-Negative Multidrug-Resistant Pathogens” (J Med Chem, 2021)
≈ marks a conversion by molar mass, not a printed value.

What was measured:
[1] = test system: Staphylococcus aureus; experiment: Antibacterial activity against methicillin-sensitive Staphylococcus aureus strains 15 1 to 4 assessed as reduction in bacterial growth incubated for 18 to 20 hrs by CLSI based microdilution method; format: functional; details: time 18-20 hrs
How it was run: (§1)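 Broth microdilution per CLSI. Compounds dissolved in DMSO (levofloxacin and meropenem in water) as 64 μg/mL stock, then serial twofold dilutions in broth giving 64 to 0.008 μg/mL. […] Clinical isolates tested as several strains per group; racemic GP-1 served as positive control; values given as MIC ranges.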

[2] = test system: Staphylococcus epidermidis; experiment: Antibacterial activity against methicillin-sensitive Staphylococcus epidermidis strains 15 1 to 4 assessed as reduction in bacterial growth incubated for 18 to 20 hrs by CLSI based microdilution method; format: functional; details: time 18-20 hrs; how it was run: as §1
[3] = test system: Escherichia coli; experiment: Antibacterial activity against ESBL-producing Escherichia coli ATCC 35218 strains 15 1 to 3 assessed as reduction in bacterial growth incubated for 18 to 20 hrs by CLSI based microdilution method; format: functional; details: time 18-20 hrs
How it was run: (§2)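 CLSI broth microdilution. Compounds in DMSO (levofloxacin and meropenem in water), serial twofold dilutions in broth, 64 to 0.008 μg/mL. […] Results reported as MIC ranges across strains.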

[4] = test system: Escherichia coli; experiment: Antibacterial activity against Escherichia coli ATCC 35218 strains 15 1 to 3 assessed as reduction in bacterial growth incubated for 18 to 20 hrs by CLSI based microdilution method; format: functional; details: time 18-20 hrs; how it was run: as §2
[5] = test system: Pseudomonas aeruginosa; experiment: Antibacterial activity against multidrug resistant Pseudomonas aeruginosa strains 15 1 to 3 assessed as reduction in bacterial growth incubated for 18 to 20 hrs by CLSI based microdilution method; format: functional; details: time 18-20 hrs; how it was run: as §1
[6] = molecular target: hERG (KCNH2) potassium channel (Homo sapiens, UniProt Q12809); experiment: Inhibition of hERG potassium channel assessed as maximum inhibition rate at 40 uM at -80 mV holding potential incubated for 120 seconds by whole cell-automated voltage clamp analysis assay relative to control; format: toxicity; details: time 120 sec
How it was run: (§3)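 Automated whole-cell patch clamp, holding potential −80 mV. Voltage protocol applied every 20 s. Baseline set with external solution containing 0.1% DMSO and stabilised 3 min. Compound applied until steady state, at least 3 min, then washout. Maximum tested concentration 40 μM, or 3 μM for cisapride as positive control.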

[7] = molecular target: Voltage-gated inwardly rectifying potassium channel KCNH2 (Homo sapiens, UniProt Q12809); experiment: Inhibition of hERG potassium channel assessed as […] at -80 mV holding potential incubated for 120 seconds by whole cell-automated voltage clamp analysis assay; format: toxicity; how it was run: as §3
[8] = test system: Escherichia coli; experiment: Antibacterial activity against ESBL-producing multidrug resistant Escherichia coli assessed as reduction in bacterial growth incubated for 18 to 20 hrs by CLSI based microdilution method; format: functional; details: time 18-20 hrs; how it was run: as §1
[9] = test system: Escherichia coli; experiment: Antibacterial activity against multidrug resistant wild type Escherichia coli ATCC BAA-2340 assessed as reduction in bacterial growth incubated for 18 to 20 hrs by CLSI based microdilution method; format: functional; details: time 18-20 hrs; how it was run: as §1
[10] = test system: Escherichia coli; experiment: Antibacterial activity against multidrug resistant wild type Escherichia coli NCTC 13353 assessed as reduction in bacterial growth incubated for 18 to 20 hrs by CLSI based microdilution method; format: functional; details: time 18-20 hrs; how it was run: as §1
[11] = test system: Klebsiella pneumoniae; experiment: Antibacterial activity against KPC2-producing multidrug resistant Klebsiella pneumoniae assessed as reduction in bacterial growth incubated for 18 to 20 hrs by CLSI based microdilution method; format: functional; details: time 18-20 hrs; how it was run: as §1
[12] = test system: Klebsiella pneumoniae; experiment: Antibacterial activity agains wild type Klebsiella pneumoniae ATCC BAA-1705 assessed as reduction in bacterial growth incubated for 18 to 20 hrs by CLSI based microdilution method; format: functional; details: time 18-20 hrs; how it was run: as §2
[13] = test system: Klebsiella pneumoniae; experiment: Antibacterial activity agains wild type Klebsiella pneumoniae ATCC BAA-2470 assessed as reduction in bacterial growth incubated for 18 to 20 hrs by CLSI based microdilution method; format: functional; details: time 18-20 hrs; how it was run: as §1
[14] = test system: Acinetobacter baumannii; experiment: Antibacterial activity agains OXA23-producing multidrug resistant Acinetobacter baumannii assessed as reduction in bacterial growth incubated for 18 to 20 hrs by CLSI based microdilution method; format: functional; details: time 18-20 hrs; how it was run: as §1
[15] = test system: Acinetobacter baumannii; experiment: Antibacterial activity against wild type Acinetobacter baumannii NCTC 13304 assessed as reduction in bacterial growth incubated for 18 to 20 hrs by CLSI based microdilution method; format: functional; details: time 18-20 hrs; how it was run: as §1
[16] = test system: Pseudomonas aeruginosa; experiment: Antibacterial activity against IMP4-producing multidrug resistant Pseudomonas aeruginosa assessed as reduction in bacterial growth incubated for 18 to 20 hrs by CLSI based microdilution method; format: functional; details: time 18-20 hrs; how it was run: as §1
[17] = test system: Pseudomonas aeruginosa; experiment: Antibacterial activity against wild type Pseudomonas aeruginosa ATCC 27853 assessed as reduction in bacterial growth incubated for 18 to 20 hrs by CLSI based microdilution method; format: functional; details: time 18-20 hrs; how it was run: as §2
[18] = Metabolic stability in rat liver microsome assessed as elimination half life at 0.1 uM in presence of NADPH incubated upto 60 mins by LC-MS/MS analysis; format: ADME; details: liver microsomes, read-out: beta t1/2
How it was run: (§4)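 Compound at 0.1 μM final, in 0.01% DMSO with 0.005% BSA. Incubated with rat or human liver microsomes at 0.33 mg/mL in 0.1 M Tris-HCl, pH 7.4, with 5 mM MgCl₂ and 1 mM NADPH, at 37 °C. Samples at 0, 7, 17, 30 and 60 min quenched with cold methanol and analysed by LC-MS/MS. Half-life, Cl_int and MF% derived as previously described.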

[19] = Metabolic stability in human liver microsome assessed as elimination half life at 0.1 uM in presence of NADPH incubated upto 60 mins by LC-MS/MS analysis; format: ADME; details: liver microsomes, read-out: beta t1/2; how it was run: as §4
[20] = Metabolic stability in rat liver microsome assessed as intrinsic clearance at 0.1 uM in presence of NADPH incubated upto 60 mins by LC-MS/MS analysis; format: ADME; details: microsomes, 1 h; how it was run: as §4
[21] = Metabolic stability in human liver microsome assessed as intrinsic clearance at 0.1 uM in presence of NADPH incubated upto 60 mins by LC-MS/MS analysis; format: ADME; details: microsomes, 1 h; how it was run: as §4
[22] = Metabolic stability in rat liver microsome assessed as metabolic bioavailability at 0.1 uM in presence of NADPH incubated upto 60 mins by LC-MS/MS analysis; format: ADME; details: liver microsomes; how it was run: as §4
[23] = Metabolic stability in human liver microsome assessed as metabolic bioavailability at 0.1 uM in presence of NADPH incubated upto 60 mins by LC-MS/MS analysis; format: ADME; details: liver microsomes; how it was run: as §4
[24] = Drug metabolism in Spargue-Dawley rat liver microsomes assessed as formation of M5 metabolite incubated upto 60 mins by UHPLC-MS/MS analysis; format: ADME, Microsome; details: 1 h
How it was run: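 Male SD rat liver microsomes at 1 mg protein/mL with 2 mM NADP and 5 mM MgCl₂ in 100 mM potassium phosphate, pH 7.4. Compound preincubated 5 min at 37 °C. Samples at 0, 30 and 60 min quenched with cold acetonitrile containing 0.1% formic acid, then analysed by UHPLC-MS/MS. Relative peak areas from extracted ion chromatograms at 60 min.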

[25] = AUC (0 to infinity) in Sprague-Dawley rat at 4 mg/kg, iv measured upto 24 hrs by LC-MS/MS analysis; format: ADME, organism-based; parameters: time < 24 hrs, dose 4 mg/kg, route iv; details: in vivo
How it was run: (§5)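 Male Sprague-Dawley rats, n = 3 per group, single intravenous dose. For 4 mg/kg: 180–280 g rats, vehicle 5% DMSO + 5% EtOH + 40% PEG300 + 50% saline, blood from the retrobulbar vein at 0.05–24 h. For 5 and 20 mg/kg: 180–300 g rats, vehicle 5% DMSO + 5% solutol + 90% saline, sampled at 0.083–24 h. Plasma quantified by LC/MS/MS. Parameters from mean plasma concentration by noncompartmental analysis; values are mean ± standard deviation.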

[26] = Elimination half life in Sprague-Dawley rat at 4 mg/kg, iv measured upto 24 hrs by LC-MS/MS analysis; format: ADME, organism-based; details: in vivo, read-out: beta t1/2 (converted); how it was run: as §5
[27] = MRT in Sprague-Dawley rat at 4 mg/kg, iv measured upto 24 hrs by LC-MS/MS analysis; format: ADME, organism-based; details: in vivo; how it was run: as §5
[28] = Clearance in Sprague-Dawley rat at 4 mg/kg, iv measured upto 24 hrs by LC-MS/MS analysis; format: ADME, organism-based; details: in vivo; how it was run: as §5
[29] = Volume of distribution at the steady state in Sprague-Dawley rat at 4 mg/kg, iv measured upto 24 hrs by LC-MS/MS analysis; format: ADME, organism-based; details: in vivo, read-out: Vdss; how it was run: as §5
[30] = Cytotoxicity against human L02 cells assessed as cell viability measured for 48 hrs by CCK-8 assay; format: toxicity, cell-based
How it was run: (§6)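 Cells seeded at 1 × 10⁴ per well and grown for 48 h. Then exposed to test articles at 1–200 μM for another 48 h (n = 6). Viability by CCK-8 added for 2 h, absorbance read at 450 nm. CC50 calculated and reported as the mean.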

[31] = Cytotoxicity against human HEK293 cells assessed as cell viability measured for 48 hrs by CCK-8 assay; format: toxicity, cell-based; how it was run: as §6

Sequence of Voltage-gated inwardly rectifying potassium channel KCNH2 (Q12809 whole entry): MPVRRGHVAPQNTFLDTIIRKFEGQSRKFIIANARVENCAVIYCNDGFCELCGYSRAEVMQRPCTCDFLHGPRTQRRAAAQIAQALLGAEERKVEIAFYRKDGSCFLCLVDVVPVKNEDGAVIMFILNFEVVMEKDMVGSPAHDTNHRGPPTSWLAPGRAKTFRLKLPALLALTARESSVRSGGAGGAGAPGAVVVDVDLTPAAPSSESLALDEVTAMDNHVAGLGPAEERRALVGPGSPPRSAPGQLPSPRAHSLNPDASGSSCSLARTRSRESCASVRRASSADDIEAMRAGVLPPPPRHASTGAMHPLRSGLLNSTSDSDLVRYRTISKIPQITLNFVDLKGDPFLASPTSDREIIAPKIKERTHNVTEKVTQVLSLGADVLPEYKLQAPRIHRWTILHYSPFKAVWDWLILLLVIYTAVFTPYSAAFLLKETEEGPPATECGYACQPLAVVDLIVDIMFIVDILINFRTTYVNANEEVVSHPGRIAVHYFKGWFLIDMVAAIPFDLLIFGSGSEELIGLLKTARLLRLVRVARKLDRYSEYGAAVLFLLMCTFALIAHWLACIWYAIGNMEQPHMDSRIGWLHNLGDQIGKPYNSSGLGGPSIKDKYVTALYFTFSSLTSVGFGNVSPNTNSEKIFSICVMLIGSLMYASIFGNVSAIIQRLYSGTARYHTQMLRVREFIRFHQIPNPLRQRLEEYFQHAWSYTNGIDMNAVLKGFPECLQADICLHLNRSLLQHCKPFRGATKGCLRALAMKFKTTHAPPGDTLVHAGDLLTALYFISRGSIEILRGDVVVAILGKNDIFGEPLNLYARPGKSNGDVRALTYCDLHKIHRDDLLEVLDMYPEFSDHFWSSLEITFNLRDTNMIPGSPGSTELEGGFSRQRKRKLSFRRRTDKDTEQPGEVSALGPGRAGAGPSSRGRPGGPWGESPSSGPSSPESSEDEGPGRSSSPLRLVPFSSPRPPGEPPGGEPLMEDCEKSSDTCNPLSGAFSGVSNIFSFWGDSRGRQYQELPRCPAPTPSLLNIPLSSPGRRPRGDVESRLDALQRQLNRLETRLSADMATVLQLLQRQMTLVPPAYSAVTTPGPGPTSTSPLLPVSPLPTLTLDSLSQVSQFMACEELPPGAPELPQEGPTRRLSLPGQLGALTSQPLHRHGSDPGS
Sequence of hERG (KCNH2) potassium channel (Q12809 whole entry): as above

Q: With `CCC(CN)=C1CN(c2nc(Oc3cnc(C)nc3)nc3[nH]c4c(NC)cc(F)cc4c23)C1` as the compound, how does the MIC [1] read?
A: Its MIC is < 0.008 µg/mL.

Q: What about the MIC [2] of the same compound?
A: Its MIC is < 0.008 µg/mL.

Q: What about the MIC [3] of the same compound?
A: Its MIC is < 0.008 µg/mL.

Q: What about the MIC [4] of the same compound?
A: The MIC was < 0.008 µg/mL.

Q: What about the MIC [5] of the same compound?
A: Its MIC is 0.5 µg/mL (≈ 1.11 µM).

Q: And the inhibition at 2 min, 40 µM [6]?
A: The inhibition at 2 min, 40 µM was 41.1%.

Q: What about the IC50 [7] of the same compound?
A: The IC50 was > 40 µM.

Q: And the MIC [8]?
A: Its MIC is 0.25 µg/mL (≈ 0.557 µM).

Q: And the MIC [9]?
A: The MIC was 0.25 µg/mL (≈ 0.557 µM).

Q: And the MIC [10]?
A: Its MIC is 0.125 µg/mL (≈ 0.279 µM).

Q: What about the MIC [11] of the same compound?
A: The MIC was 1 µg/mL (≈ 2.23 µM).

Q: What about the MIC [12] of the same compound?
A: Its MIC is 2 µg/mL (≈ 4.46 µM).

Q: And the MIC [13]?
A: The MIC was 1 µg/mL (≈ 2.23 µM).

Q: And the MIC [14]?
A: The MIC was 0.125 µg/mL (≈ 0.279 µM).

Q: What about the MIC [15] of the same compound?
A: The MIC was 0.125 µg/mL (≈ 0.279 µM).

Q: And the MIC [16]?
A: Its MIC is 2 µg/mL (≈ 4.46 µM).

Q: What about the MIC [17] of the same compound?
A: The MIC was 1 µg/mL (≈ 2.23 µM).

Q: What about the half-life at 0.1 µM [18] of the same compound?
A: Its half-life at 0.1 µM is 0.472 h.

Q: And the half-life at 0.1 µM [19]?
A: Its half-life at 0.1 µM is 2.45 h.

Q: What about the CLH [20] of the same compound?
A: Its CLH is 74.3 mL/min/g.

Q: And the CLH [21]?
A: Its CLH is 14.3 mL/min/g.

Q: What about the Fh at 1 h, 0.1 µM [22] of the same compound?
A: The Fh at 1 h, 0.1 µM was 37.4%.

Q: What about the Fh at 1 h, 0.1 µM [23] of the same compound?
A: Its Fh at 1 h, 0.1 µM is 57.8%.

Q: And the Activity [24]?
A: Its Activity is 72.85%.

Q: What about the AUC(0-inf) [25] of the same compound?
A: Its AUC(0-inf) is 776 ng·h/mL.

Q: What about the half-life [26] of the same compound?
A: The half-life was 3.7 h.

Q: What about the MRT [27] of the same compound?
A: The MRT was 2.8 h.

Q: What about the clearance [28] of the same compound?
A: Its clearance is 86.7 mL/min/kg.

Q: What about the Vd [29] of the same compound?
A: Its Vd is 14.7 L/kg.

Q: What about the CC50 at 48 h [30] of the same compound?
A: The CC50 at 48 h was 9.74 µM.

Q: And the CC50 at 48 h [31]?
A: The CC50 at 48 h was 17 µM.
